Results from ChEMBL document CHEMBL4339193, “Phenotypic Screening-Based Identification of 3,4-Disubstituted Piperidine Derivatives as Macrophage M2 Polarization Modulators: An Opportunity for Treating Multiple Sclerosis” (J Med Chem, 2019).
Calls of active or inactive are those of the source. No cut-off for these calls is given here.

Assays:
[1] = Tmax in Sprague-Dawley rat at 50 mg/kg, po administered as single dose via gavage by LC/MS analysis; format: ADME, organism-based; conditions: in vivo
Procedure, shortened: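 Single dose given to rats. Venous blood (100 µL) drawn at 0, 0.5, 1, 2, 4, 8 and 12 h. Plasma separated by centrifugation and stored at -20 °C, then compound measured by LC/MS. Cmax, Tmax, t1/2 and AUC derived from the concentration-time data.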

[2] = test system: Mus musculus; test: (§1) Antiinflammatory activity in C57BL/6J mouse model of MOG (35 to 55 residues)/pertussis toxin/complete Freund's adjuvant-induced experimental allergic encephalomyelitis assessed as effect on dendritic cell population in CNS by measuring change in CD11c level at 200 mg/kg, ig administered daily starting from 7 days post-immunization measured after 13 to 19 days post-immunization by flow cytometry analysis; format: functional, organism-based
Procedure, shortened: (§2)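 MOG35-55/CFA EAE mice were dosed daily in saline from day 7 and sampled between days 13 and 19. Spleens and dLNs were mechanically dissociated to single cells. CNS cells came from collagenase IV digestion and a 70%/30% Percoll gradient. Cells were surface-stained with fluorochrome antibodies, including CD4, CD11b, CD11c and MHC-II, and analysed by flow cytometry.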

[3] = test system: Mus musculus; test: as §1, with “draining lymph nodes” for “CNS”; format: functional, organism-based; procedure, shortened: as §2
[4] = test system: Mus musculus; test: Induction of M2 polarization in C57BL/6J mouse model of MOG (35 to 55 residues)/pertussis toxin/complete Freund's adjuvant-induced experimental allergic encephalomyelitis assessed as CD206 level in draining lymph nodes at 200 mg/kg, ig administered daily starting from 7 days post-immunization measured after 13 to 19 days post-immunization by flow cytometry analysis (reference value: 6.5%); format: functional
Procedure, shortened: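 MOG35-55/CFA EAE mice were dosed daily in saline from day 7 and sampled between days 13 and 19. Cells came from spleen and dLN by mechanical dissociation and from CNS by collagenase IV/Percoll. They were stained for F4/80 with CD206 (M2) or CD86 (M1), and each was read by flow cytometry as a percentage of total F4/80+ macrophages.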

[5] = test system: Mus musculus; test: (§3) Antiinflammatory activity in C57BL/6J mouse model of MOG (35 to 55 residues)/pertussis toxin/complete Freund's adjuvant-induced experimental allergic encephalomyelitis assessed as reduction in demyelination in spinal cord at 200 mg/kg, ig administered daily starting from 7 days post-immunization measured after 14 days post-immunization by H and E staining based microscopic analysis; format: functional, organism-based
Procedure, shortened: (§4)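 EAE mice dosed daily in saline from day 7 were perfused with PBS and fixed in 4% PFA on day 14; spinal cords were taken. For LFB, frozen OCT sections sat 3 h in 0.1% Luxol Fast Blue at 56-60°C, were differentiated in 0.05% lithium carbonate for 10-12 s, cleared in 70% ethanol, dehydrated and mounted. For H&E, paraffin sections were stained to assess inflammation.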

[6] = test system: Mus musculus; test: as §3, with “infiltration” for “demyelination”, “LFB” for “H and E”; format: functional, organism-based; procedure, shortened: as §4
[7] = test system: BMDM; test: Modulation of M2 polarization in C57BL/6J mouse BMDM cells assessed as up regulation of CD206 expression at 300 nM measured after 24 hrs by FACS analysis; format: functional, cell-based
Procedure, shortened: (§5)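 BMDMs exposed to compound (300 nM, or a range of concentrations) for 24 h. Stained for F4/80 and CD206; % CD206+F4/80+ cells read by flow cytometry. Mean ± SEM, at least three independent experiments.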

[8] = Toxicity in ICR mouse assessed as adverse effect at 400 mg/kg, ig administered daily for 14 days; format: organism-based; conditions: in vivo, po, 336 h
Procedure, shortened: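 Repeated-dose study in healthy mice over 14 days. Read-outs were body weight change, serum parameters, and organ-to-body and organ-to-brain weight ratios.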

[9] = test system: BMDM; test: Modulation of M2 polarization in C57BL/6J mouse BMDM cells assessed as up regulation of CD206 expression measured after 24 hrs by FACS analysis; format: functional, cell-based; procedure, shortened: as §5
[10] = test system: RAW264.7; test: Inhibition of M1 polarization in mouse RAW264.7 cells assessed as down regulation of IL1R2 mRNA expression at 300 nM measured after 24 hrs by qRT-PCR analysis; format: functional, cell-based
[11] = Cmax in Sprague-Dawley rat at 10 mg/kg, iv administered as single dose by LC/MS analysis; format: ADME, organism-based; parameters: dose 10 mg/kg, route intravenous; conditions: in vivo
Procedure, shortened: (§6)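 Single dose in rats; venous blood (100 µL) drawn at 0, 0.5, 1, 2, 4, 8 and 12 h, plasma separated by centrifugation and held at -20 °C. Compound measured by LC/MS; Cmax, Tmax, t1/2 and AUC derived from the concentration–time data.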

[12] = AUC (0 to infinity) in Sprague-Dawley rat at 50 mg/kg, po administered as single dose via gavage by LC/MS analysis; format: ADME, organism-based; parameters: dose 50 mg/kg, time infinity, route oral; conditions: in vivo; procedure, shortened: as §6
[13] = test system: RAW264.7; test: Modulation of M1 polarization in mouse RAW264.7 cells assessed as change in Mcp1 mRNA expression at 300 nM measured after 24 hrs by qRT-PCR analysis relative to control; format: functional, cell-based; conditions: RAW264.7, 24 h, read-out: FC
Procedure, shortened: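 RAW264.7 cells (DMEM, 10% FBS) exposed 24 h to 300 nM compound alone; LPS 50 ng/ml as positive control. Mcp1 mRNA by qRT-PCR; fold change = dosed group level / control group level.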

[14] = test system: Mus musculus; test: as §1, with “Treg” for “dendritic”, “spleen” for “CNS”, “CD4” for “CD11c”; format: functional, organism-based; procedure, shortened: as §2
[15] = test system: Mus musculus; test: as §1, with “Treg” for “dendritic”, “draining lymph nodes” for “CNS”, “CD4” for “CD11c”; format: functional, organism-based; procedure, shortened: as §2
[16] = target: RAC-alpha serine/threonine-protein kinase (Mus musculus) (UniProt P31750); test: Stimulation of AKT phosphorylation at 308 residue in mouse RAW264.7 cells at 300 nM measured after 4 to 24 hrs by Western blot analysis; format: cell-based
Procedure, shortened: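 Cell lysates separated by SDS-PAGE, transferred to PVDF and probed for Akt, p-Akt(308), p-Akt(473), Stat3, p-Stat3(Y705), Stat6 and p-Stat6; ECL detection, GAPDH as loading control.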

Sequence of RAC-alpha serine/threonine-protein kinase (Mus musculus) (P31750 whole entry): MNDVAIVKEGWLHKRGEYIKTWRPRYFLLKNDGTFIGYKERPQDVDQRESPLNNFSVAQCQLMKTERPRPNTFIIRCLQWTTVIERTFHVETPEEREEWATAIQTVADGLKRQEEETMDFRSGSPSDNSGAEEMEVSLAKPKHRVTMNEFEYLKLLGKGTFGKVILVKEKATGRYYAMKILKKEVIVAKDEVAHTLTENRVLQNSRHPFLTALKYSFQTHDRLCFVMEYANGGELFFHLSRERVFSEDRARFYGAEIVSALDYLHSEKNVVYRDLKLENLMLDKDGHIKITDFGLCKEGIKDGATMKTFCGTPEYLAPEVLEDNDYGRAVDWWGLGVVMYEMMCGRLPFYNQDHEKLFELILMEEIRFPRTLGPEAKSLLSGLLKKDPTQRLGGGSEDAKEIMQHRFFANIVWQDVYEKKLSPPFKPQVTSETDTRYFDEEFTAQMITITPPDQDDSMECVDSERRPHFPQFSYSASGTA

Cl.Cn1ncc(Cl)c1-c1ccc(C(=O)N[C@@H]2CNCC[C@H]2c2cccc(F)c2)cc1
Tmax [1]: 3.25 h | Activity [2]: inactive | Activity [3]: inactive | Activity [4]: 10.1% | Activity [5]: Active | Activity [6]: Active | Activity [7]: Active | Activity [8]: Non-Toxic | Activity [9]: Dose-dependent effect | inhibition [10]: Active | Cmax [11]: 1000 ng/mL | AUC(0-inf) [12]: 4740 ng·h/mL | fold induction at 0.3 µM [13]: 1.47 | Activity [14]: inactive | Activity [15]: inactive | Activity [16]: Active
